In ChEMBL document CHEMBL4673340 (J Med Chem, 2020):
Calls of active or inactive are those of the source. The calls are words filed in the database; no cut-off is given here.

Tests used:
hERG (KCNH2) = hERG (KCNH2) (Homo sapiens, UniProt Q12809); test: Inhibition of human ERG activity at 20 uM by functional cellular assay
[1] = Solubility of the compound; assay type: physicochemical
[2] = Clearance in mouse liver microsomes; assay type: ADME, Microsome; conditions: read-out: CLH
[3] = target: T1, Poly [ADP-ribose] polymerase 1 (Homo sapiens, UniProt P09874); test: Inhibition of human PARP-1 catalytic domain (662 to 1011 residues) expressed in Escherichia coli BL21(DE3) cells pre-incubated for 30 mins before addition of activated DNA and NAD by fluorescence based assay
[4] = target: T1, Poly [ADP-ribose] polymerase 1; test: Inhibition of PARP-1 in human HeLa cells incubated for 18 hrs in presence of H2O2; assay type: cell-based
[5] = target: Poly [ADP-ribose] polymerase 2 (Homo sapiens, UniProt Q9UGN5); test: Inhibition of PARP-2 (unknown origin) pre-incubated for 30 mins before addition of activated DNA and NAD by chemiluminescent assay
NCI-H209 [6] = test: Antitumor activity against human NCI-H209 cells xenografted in BALB/c nude mouse assessed as inhibition of tumor growth at 50 mg/kg, po QD for 5 consecutive days at start of study and again 14 days later; assay type: functional, organism-based; conditions: time 19.0 day
Summary of the method: (§1)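 Female BALB/c nude mice are implanted subcutaneously with 1 × 10⁷ H209 cells in cold PBS. At ~175 mm³ they are randomized into four groups of 8. TMZ is given orally in 0.5% MC at 10 mL/kg, QD on days 1–5 and 15–19. Caliper tumor volume (0.5ab²) is measured twice weekly and reported as mean ± SEM.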

NCI-H209 [7] = test: Antitumor activity against human NCI-H209 cells xenografted in BALB/c nude mouse assessed as tumor relapse at 50 mg/kg, po QD for 5 consecutive days at start of study and again 14 days later and measured after 48 days; assay type: functional, organism-based; conditions: time 19.0 day; summary of the method: as §1
NCI-H209 [8] = test: Antitumor activity against human NCI-H209 cells xenografted in BALB/c nude mouse assessed as PR rate at 50 mg/kg, po QD for 5 consecutive days at start of study and again 14 days later; assay type: functional; conditions: time 19 day; summary of the method: as §1
[9] = Oral bioavailability in Sprague-Dawley rat at 5 mg/kg by LC-MS/MS analysis; assay type: ADME, organism-based; conditions: in vivo
Summary of the method: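 Pharmacokinetics in Sprague-Dawley rats, three per group. iv 2 mg/kg in 38% DMA in water; po 5 mg/kg. Plasma was protein-precipitated, diluted with water and analysed by LC-MS/MS using an acetonitrile/0.1% formic acid gradient. Values are means of three rats.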

MDA-MB-436 = test: Antitumor activity against human MDA-MB-436 cells xenografted in BALB/c nude mouse assessed as inhibition of tumor growth at 25 to 50 mg/kg, po BID for 28 days followed by treatment was interruption and monitored for additional 2 months; assay type: functional, organism-based; conditions: dose 25-50 mg/kg, time 28.0 day
Summary of the method: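 Female 8-week-old BALB/c nude mice receive 5 × 10⁶ cells in PBS:Matrigel 1:1 subcutaneously in the right flank. […] Tumors are then monitored 2 more months. Caliper volume V = 0.5ab² is taken twice weekly.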

[10] = Clearance in rat at 5 mg/kg, po by LC-MS/MS analysis; assay type: ADME, organism-based; conditions: in vivo
[11] = AUC (0 to 24 hrs) in rat at 5 mg/kg, po by LC-MS/MS analysis; assay type: ADME, organism-based; set-up: time < 24 hr, route oral, dose 5 mg/kg; conditions: in vivo

Sequence of Poly [ADP-ribose] polymerase 2 (Q9UGN5 whole entry): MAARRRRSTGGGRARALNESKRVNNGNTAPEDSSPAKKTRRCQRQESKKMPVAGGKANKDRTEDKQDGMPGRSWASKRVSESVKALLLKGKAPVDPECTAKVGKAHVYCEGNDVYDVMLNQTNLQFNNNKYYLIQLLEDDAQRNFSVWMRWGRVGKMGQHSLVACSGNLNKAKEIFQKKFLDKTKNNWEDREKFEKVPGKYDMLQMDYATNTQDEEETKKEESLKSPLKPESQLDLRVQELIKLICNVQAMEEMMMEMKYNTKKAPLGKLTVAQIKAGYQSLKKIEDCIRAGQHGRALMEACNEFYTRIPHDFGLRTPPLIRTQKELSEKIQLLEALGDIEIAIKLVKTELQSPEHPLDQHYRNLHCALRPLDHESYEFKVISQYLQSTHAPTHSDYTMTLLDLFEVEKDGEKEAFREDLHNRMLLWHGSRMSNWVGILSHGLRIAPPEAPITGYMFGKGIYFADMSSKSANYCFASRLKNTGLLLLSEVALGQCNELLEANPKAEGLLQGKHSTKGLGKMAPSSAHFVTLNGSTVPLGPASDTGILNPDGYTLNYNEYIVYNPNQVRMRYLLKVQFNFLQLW
T1 sequence (P09874 whole entry, the tested form may be a part): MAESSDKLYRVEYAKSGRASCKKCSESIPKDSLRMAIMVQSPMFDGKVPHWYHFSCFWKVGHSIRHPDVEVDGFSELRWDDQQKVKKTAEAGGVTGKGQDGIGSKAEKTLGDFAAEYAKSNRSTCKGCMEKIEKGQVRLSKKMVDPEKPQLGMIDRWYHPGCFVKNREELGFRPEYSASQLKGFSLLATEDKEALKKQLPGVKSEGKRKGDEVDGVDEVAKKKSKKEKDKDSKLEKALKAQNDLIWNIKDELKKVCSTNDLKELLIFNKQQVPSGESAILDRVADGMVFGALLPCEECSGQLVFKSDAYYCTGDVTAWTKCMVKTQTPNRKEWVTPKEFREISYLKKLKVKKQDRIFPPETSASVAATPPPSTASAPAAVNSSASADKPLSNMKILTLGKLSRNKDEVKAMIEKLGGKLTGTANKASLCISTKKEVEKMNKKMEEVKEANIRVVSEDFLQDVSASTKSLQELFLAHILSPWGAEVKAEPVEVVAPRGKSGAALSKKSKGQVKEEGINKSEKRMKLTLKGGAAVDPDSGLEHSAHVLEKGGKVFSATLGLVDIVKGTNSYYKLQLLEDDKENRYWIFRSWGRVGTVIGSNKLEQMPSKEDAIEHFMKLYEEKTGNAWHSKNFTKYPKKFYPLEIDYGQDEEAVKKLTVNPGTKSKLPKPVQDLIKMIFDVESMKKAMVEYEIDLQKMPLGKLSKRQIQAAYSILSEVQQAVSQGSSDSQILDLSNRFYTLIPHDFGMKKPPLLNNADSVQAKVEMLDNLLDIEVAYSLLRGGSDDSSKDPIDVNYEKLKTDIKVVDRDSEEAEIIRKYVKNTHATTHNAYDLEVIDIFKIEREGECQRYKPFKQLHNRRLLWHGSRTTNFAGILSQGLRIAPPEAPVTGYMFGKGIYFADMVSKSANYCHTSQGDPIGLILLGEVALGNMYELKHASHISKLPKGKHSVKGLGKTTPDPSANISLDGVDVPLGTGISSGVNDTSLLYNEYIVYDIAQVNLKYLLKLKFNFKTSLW
Sequence of hERG (KCNH2) (Q12809 whole entry): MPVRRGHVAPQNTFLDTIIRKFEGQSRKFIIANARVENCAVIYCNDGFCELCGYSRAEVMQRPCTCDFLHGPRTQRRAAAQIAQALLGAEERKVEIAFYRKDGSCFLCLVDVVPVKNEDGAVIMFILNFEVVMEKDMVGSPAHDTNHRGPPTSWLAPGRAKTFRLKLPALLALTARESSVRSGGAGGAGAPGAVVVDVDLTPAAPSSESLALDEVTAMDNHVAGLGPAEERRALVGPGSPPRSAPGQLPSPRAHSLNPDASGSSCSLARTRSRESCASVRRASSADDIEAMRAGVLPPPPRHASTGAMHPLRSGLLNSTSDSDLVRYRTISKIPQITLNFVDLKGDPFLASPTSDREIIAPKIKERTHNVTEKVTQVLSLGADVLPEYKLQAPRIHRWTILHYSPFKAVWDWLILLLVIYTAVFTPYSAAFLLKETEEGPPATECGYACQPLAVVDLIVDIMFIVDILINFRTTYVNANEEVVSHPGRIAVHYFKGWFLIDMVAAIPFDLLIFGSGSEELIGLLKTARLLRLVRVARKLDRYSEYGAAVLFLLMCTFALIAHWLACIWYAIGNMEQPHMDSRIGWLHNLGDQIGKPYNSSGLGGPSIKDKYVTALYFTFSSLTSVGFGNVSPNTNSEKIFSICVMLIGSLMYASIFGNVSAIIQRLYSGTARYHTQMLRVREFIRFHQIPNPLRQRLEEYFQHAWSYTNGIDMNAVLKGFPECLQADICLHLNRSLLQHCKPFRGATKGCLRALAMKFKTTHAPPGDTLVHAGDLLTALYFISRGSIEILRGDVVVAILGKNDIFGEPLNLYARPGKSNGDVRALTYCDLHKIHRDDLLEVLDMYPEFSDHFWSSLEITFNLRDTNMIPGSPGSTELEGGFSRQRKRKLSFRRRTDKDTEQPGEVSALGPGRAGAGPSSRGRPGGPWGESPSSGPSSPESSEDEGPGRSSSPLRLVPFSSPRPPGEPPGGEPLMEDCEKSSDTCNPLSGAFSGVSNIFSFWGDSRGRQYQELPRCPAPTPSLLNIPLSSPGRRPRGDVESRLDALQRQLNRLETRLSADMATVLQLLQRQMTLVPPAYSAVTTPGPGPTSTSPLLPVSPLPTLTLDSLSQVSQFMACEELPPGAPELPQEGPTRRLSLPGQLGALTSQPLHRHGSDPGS

Row | IC50 [3] | EC50 [4] | SMILES | inhibition at 20 µM (hERG (KCNH2)) | other results
1 | 9.8 nM | 15.4 nM | CC1(C(=O)N2CC3=NNC(=O)c4cc(F)cc5[nH]c(c3c45)C2)CC1 | – | –
2 | 28.8 nM | 45.5 nM | CC1(C)CCc2[nH]c3cc(F)cc4c3c2C1=NNC4=O | – | –
3 | 7 nM | 0.5 nM | CNCCn1c2c3c4c(cccc41)C(=O)NN=C3CC(C)(C)C2 | – | –
4 | 28.1 nM | 24.1 nM | O=C1NN=C2CN(C(=O)C3(c4ccccc4)CC3)Cc3[nH]c4cc(F)cc1c4c32 | – | CL/F [10]: 71 mL/min/kg

Further lines, the compound ahead of its results:

Row | SMILES | IC50 [3] | EC50 [4] | inhibition at 20 µM (hERG (KCNH2)) | other results
5 | CC(C)(N)C(=O)N1CC2=NNC(=O)c3cccc4[nH]c(c2c34)C1 | – | – | 43% | –
6 | CCN(CC)CCn1c2c3c4c(cccc41)C(=O)NN=C3CC(C)(C)C2 | – | – | 95% | solubility [1]: Soluble
7 | CN1CC2=NNC(=O)c3cc(F)cc4[nH]c(c2c34)C1 | – | – | – | CLint scaled [2]: 275 mL/min/kg
8 | O=C1NN=C2CN(C(=O)C3(O)CC3)Cc3[nH]c4cc(F)cc1c4c32 | 4.7 nM | 3.5 nM | – | –
9 | CC1CC2=NNC(=O)c3cc(F)cc4[nH]c(c2c34)C1 (stereo not drawn) | 4.9 nM | 2.7 nM | – | IC50 [5]: 1.3 nM
10 | O=C1NN=C2CN(C(=O)[C@@H]3CCCN3)Cc3[nH]c4cc(F)cc1c4c32 | 6.6 nM | 11.7 nM | – | –
11 | CC(C)C1CC2=NNC(=O)c3cc(F)cc4[nH]c(c2c34)C1 (stereo not drawn) | – | – | – | IC50 [5]: 0.7 nM
12 | O=C1NN=C2CCCCc3[nH]c4cc(F)cc1c4c32 | – | – | – | IC50 [5]: 0.7 nM
13 | CN(C)CCn1c2c3c4c(cccc41)C(=O)NN=C3CC(C)(C)C2 | – | – | 77% | IC50 [5]: 0.3 nM; solubility [1]: Soluble
14 | CC1(C)CC2=NNC(=O)c3cccc4c3c2c(n4CCN2CCCCC2)C1 | – | – | 92% | solubility [1]: Soluble
15 | O=C1NN=C2CN(S(=O)(=O)C3CC3)Cc3[nH]c4cc(F)cc1c4c32 | 8 nM | 9.3 nM | – | –
16 | CC12CCCN1Cc1[nH]c3cc(F)cc4c3c1C2=NNC4=O (stereo not drawn) | 73 nM | 54.7 nM | – | –
17 | O=C1NN=C2CC(c3ccccc3)Cc3[nH]c4cc(F)cc1c4c32 (stereo not drawn) | – | – | – | IC50 [5]: 1.8 nM
18 | Cn1nnc2c(C(N)=O)ncn2c1=O [TEMOZOLOMIDE] | – | – | – | TGI (NCI-H209 [6]): Active; Activity (NCI-H209 [7]): inactive; Activity (NCI-H209 [8]): 13%
19 | CN(C)CCn1c2c3c4c(cc(F)cc41)C(=O)NN=C3CC(C)(C)C2 | – | – | 73% | IC50 [5]: 0.3 nM; solubility [1]: Soluble
20 | O=C(c1cc(Cc2n[nH]c(=O)c3ccccc23)ccc1F)N1CCN(C(=O)C2CC2)CC1 [OLAPARIB] | – | – | – | bioavailability [9]: 10%; TGI (MDA-MB-436): Active
21 | CC1(C)CC2=NNC(=O)c3cccc4c3c2c(n4CCO)C1 | – | 176 nM | – | –
22 | O=C1NN=C2CN(C(=O)C3CC3)Cc3[nH]c4cccc1c4c32 | – | – | 12% | CLint scaled [2]: 250 mL/min/kg; CL/F [10]: 114 mL/min/kg
23 | CC(C)N1CC2=NNC(=O)c3cccc4[nH]c(c2c34)C1 | – | – | 39% | bioavailability [9]: 19%; CLint scaled [2]: 174 mL/min/kg; AUC(0-t) at 24 h [11]: 141 ng·h/mL; CL/F [10]: 114 mL/min/kg
24 | CC1(C)CC2=NNC(=O)c3cccc4c3c2c(n4CCN2CCCC2)C1 | – | – | 97% | solubility [1]: Soluble
25 | CC1(C)C(C(=O)N2CC3=NNC(=O)c4cc(F)cc5[nH]c(c3c45)C2)C1(C)C | 17.9 nM | 16.6 nM | – | –
26 | CC1(C)CC2=NNC(=O)c3cc(F)cc4[nH]c(c2c34)C1 | – | – | 32% | –
27 | NC1(C(=O)N2CC3=NNC(=O)c4cc(F)cc5[nH]c(c3c45)C2)CC1 | 9.9 nM | 22 nM | – | –
28 | CC1(C)C(=O)C2=NNC(=O)c3cc(F)cc4[nH]c(c2c34)C1=O | 13.1 nM | 76.1 nM | – | –
